Source: PubChem BioAssay
Sampled rows, rich in hits. Any-hit rate of the full collection: about 3.8%.
KCNK3 block: human KCNK3 channel inhibition, primary screen | O14649 | CHO-KCNK3 thallium flux, FluxOR fluorescence; active compounds read low | B-score at 10 µM | hit rate 0.84% among 340,000 | AID 602410;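 active means B-score under library mean minus 4 SD, starting fluorescence ratio at most library mean plus 5 SD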;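 further: more negative B-score means stronger inhibition of thallium flux through KCNK3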
KCNQ1 block: blocks the human KCNQ1 potassium channel; P51787; CHO-K1 KCNQ1, FluxOR thallium flux fluorescence; active compounds read high; hit rate 1.3% among 310,000; B-score at 10 µM;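 active means compounds whose thallium flux B-score, printed positive for inhibition, exceeds three library SD while starting fluorescence stays within three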;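 further: channel opened by potassium depolarization with thallium stimulus after 20 min compound exposure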
KCNK9 inh: inhibitors of human KCNK9 two-pore domain potassium channel. Q9NPC2. HEK293 KCNK9, FluxOR thallium flux fluorescence; active compounds read low. B-score at 10 µM. hit rate 1.2% among 310,000. AID 488922;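 active means ratio B-score over 3 SD below the library mean, with starting fluorescence within 5 SD of its mean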;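 further: negative B-score means less thallium flux so channel inhibition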
hERG rescue: compounds protecting human hERG from proarrhythmic drug block; activation (rescue from dofetilide block), less the hit threshold, % at 10 µM; CHO-hERG, FluxOR thallium flux, dofetilide IC70 present; hit rate 0.51% among 310,000; AID 1511;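 active means activation above the mean of controls blocked by dofetilide plus 5 SD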;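 further: thallium influx through hERG after potassium depolarization seen as dye fluorescence rise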
Kir21 block: blocks the mouse Kir2.1 inward-rectifier potassium channel. P35561. HEK293-Kir2.1, FluxOR thallium flux fluorescence; active compounds read low. B-score at 10 µM. hit rate 0.85% among 310,000. AID 1672;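 active means fluorescence ratio B-score at or below minus 3 SD of library scores, with starting-brightness B-score within 2 SD, cut at about -4.2 in these data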;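 further: channel flux triggered by added potassium and thallium sulfate stimulus; B-score of peak minus minimum fluorescence over baseline after thallium stimulus; more negative B-score means stronger Kir2.1 block with less thallium influx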
Target sequence (P35561 whole entry, looked up): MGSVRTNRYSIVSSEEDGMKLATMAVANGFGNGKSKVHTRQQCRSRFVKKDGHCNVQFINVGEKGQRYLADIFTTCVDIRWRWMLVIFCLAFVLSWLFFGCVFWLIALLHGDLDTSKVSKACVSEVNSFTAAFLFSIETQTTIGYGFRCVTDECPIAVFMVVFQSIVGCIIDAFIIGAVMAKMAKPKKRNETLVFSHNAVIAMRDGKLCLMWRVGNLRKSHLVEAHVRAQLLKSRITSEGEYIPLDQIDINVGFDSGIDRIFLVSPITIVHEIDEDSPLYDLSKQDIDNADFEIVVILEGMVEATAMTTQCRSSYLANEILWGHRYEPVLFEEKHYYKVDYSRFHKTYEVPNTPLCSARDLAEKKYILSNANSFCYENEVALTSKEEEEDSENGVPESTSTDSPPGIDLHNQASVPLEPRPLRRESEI
KCNQ1 act: potentiators or activators of human KCNQ1 potassium channel; P51787; AID 2648; hit rate 0.35% among 310,000; CHO-K1 KCNQ1, thallium flux FluxOR fluorescence; active compounds read high; B-score at 10 µM;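 active means fluorescence ratio B-score, a plate-corrected score, at least three library SD, with initial intensity B-score within 5 SD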
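Assay system: stable KCNQ1 CHO-K1 line; medium: assay buffer, equal DMSO in all wells; timing: 90 min dye loading and 20 min compound exposure, both at room temperature; technique: kinetic FluxOR thallium fluorescence, 10-s 1-Hz baseline, 110-s post-stimulus read; read-out basis: B score of baseline-normalized fluorescence ratio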
* hit, by the source's call; i = inactive; x = no result given.

SMILES	KCNK3 block	KCNQ1 block	KCNK9 inh	hERG rescue	Kir21 block	KCNQ1 act
O=C1Cc2cc(S(=O)(=O)Nc3ccccc3Cl)cc3c2N1CCC3	i	i	i	-8	-0.03	i
O=C(NCCCl)Nc1ccc(Cl)c([N+](=O)[O-])c1	i	10*	i	-15	1.3	i
c1ccc(Nc2ncnc3[nH]ncc23)cc1	i	i	i	-3	1.4	i
CSc1ncc(C(C)=O)c(C)n1	i	i	i	-8	-1.1	i
CN1CCN(NC(=O)c2cc(-c3ccc(Cl)s3)nc3ccccc23)CC1	i	i	i	-12	-4.5*	i
COc1cccc2sc(Nc3nnc(-c4cccs4)o3)nc12	i	i	i	34*	1.9	19*
COC(=O)c1cc(=O)n(Cc2ccc(F)cc2)c(=Nc2ccccc2)s1	i	6*	i	-8	-0.49	i
Clc1cccc(C2Nc3cccc4cccc(c34)N2)c1Cl	i	10*	i	-12	-0.52	i
CCOC(=O)c1nc(Nc2ccc(Nc3ccccc3)cc2)c2ccccc2n1	i	i	-7.6*	-16	1.1	i
CC(C)CC(=O)NC(=S)Nc1nc(-c2ccccc2)cs1	i	i	i	0	0.23	9*
COc1ccccc1NC(=O)Nc1ccc(-n2ccc(C(F)(F)F)n2)cc1	i	i	-7.8*	-7	-0.01	i
COc1ccc(CCNC(=O)C2CCC(C(C)(C)C)CC2)cc1OC (centres undefined)	i	i	i	-8	-9.1*	i
CCOC(=O)c1nn(-c2ccc(Cl)cc2Cl)c(=N)c(C#N)c1C	x	6*	i	-9	-1.6	i
CSc1ccccc1OCc1cc(C(=O)N(C)Cc2ccc3nsnc3c2)no1	i	i	i	-8	0.91	i
S=C(NCc1ccc2[nH]c3c(c2c1)CCCC3)Nc1ccccc1	i	i	i	-8	0	i
COc1cccc(NC(=O)CNS(=O)(=O)c2ccc(Cl)cc2)c1	i	i	i	-13	-4.2*	i
COc1cccc(N=C2NC(=O)/C(=C/c3cc([N+](=O)[O-])ccc3O)S2)c1	i	7*	i	-10	-0.36	i
COc1ccc(-c2n[nH]c(C(F)(F)F)c2-c2cc3ccccc3o2)c(O)c1	i	8*	i	-11	2	i
Cc1sc2nc(SCC(=O)N(C)Cc3ccccc3)n(-c3ccccc3)c(=O)c2c1C	-8.7*	i	i	-10	0.3	i
CC(OCC(O)CN(C)CCOc1ccccc1)c1ccc(Cl)cc1 (centres undefined)	i	i	i	-10	-5*	i
CCN(C(=O)C(C)Sc1nnc(-c2ccncc2)n1C)C1CCCCC1 (centres undefined)	i	x	x	x	x	x
CCOC(=O)c1sc2nc(CC(=O)OC)nc(NCCN(CC)CC)c2c1C	i	i	i	-7	0.76	i
O=C(CNC(=O)c1ccc(F)cc1)NCc1ccc(Cl)cc1	i	i	i	-3	-1	i
Cc1ccc(S(=O)(=O)N2CCN(C3CC(=O)N(Cc4ccccc4)C3=O)CC2)cc1C (centres undefined)	i	i	i	-6	0.9	i
CC(C)c1ccc(CC(C)C2C3=C(CCCC3=O)OC3=C2C(=O)CCC3)cc1 (centres undefined)	i	7*	i	-15	-0.01	i
SMILES	KCNK3 block	KCNQ1 block	KCNK9 inh	hERG rescue	Kir21 block	KCNQ1 act
C=CCSC1=C(C#N)C(c2ccccc2)CC(=O)N1 (centres undefined)	i	i	i	-4	-1.9	i
CCn1c(SCC(=O)N2CCCc3ccccc32)nc2ccccc2c1=O	i	i	i	-5	-3	i
CC(=O)c1sc2nc(-c3cccs3)ccc2c1N	i	i	i	-15	-1	i
O=C(NC(=S)N1CCN(Cc2ccc3c(c2)OCO3)CC1)c1cccc(Br)c1	i	i	i	25*	0.63	29*
CC(=O)c1cc(F)ccc1OCC(=O)N1CCCc2ccccc21	i	i	i	-4	-6.5*	i
COCc1ccc(CN2CCCCC2C(=O)Nc2ccc(Oc3ccccc3)nc2)o1 (centres undefined)	i	i	i	-18	0.05	i
COc1ccc(NC(=S)NC(=O)c2csnn2)cc1	i	i	i	16*	-0.43	24*
C[C@H](CO)N1C[C@H](C)[C@@H](CN(C)S(=O)(=O)c2ccccc2)Oc2c(NC(=O)NC3CCCCC3)cccc2C1=O	i	x	x	x	x	x
Nc1nc(O)c(N=Nc2ccc(S(N)(=O)=O)cc2)c(=O)[nH]1	x	i	i	4.8*	0.52	i
Cc1cccc(C(=O)NNC(=S)NC(=O)c2cccs2)c1	i	i	i	-4	0.93	i
O=C1CSC(c2ccccc2)N1CCc1ccccc1 (centres undefined)	i	i	i	-9	-4.2*	i
COc1ccc(-c2oc3ccccc3c(=O)c2OCC(=O)O)cc1	i	i	i	-9	1	i
Cc1sc2nc(C(C)C)nc(SCC(=O)N3CCN(C(=O)c4ccco4)CC3)c2c1C	i	i	i	-2	-0.21	i
COc1ccc(CCNC(=O)CSc2nc3[nH]c(=O)cc(O)c3s2)cc1	i	x	x	x	x	x
CCn1nnnc1NCc1cccc(Cl)c1	i	i	i	-14	-0.53	i
Cc1ccc(C)c(N2CCN(C(=O)CCc3nc(-c4ccccc4)no3)CC2)c1	i	x	x	x	x	x
N#Cc1c(SCc2ccccc2)sc(C(=O)c2ccccc2)c1N	i	i	i	-10	-0.4	i
COc1ccccc1C(CCN(Cc1ccccc1)C(C)=O)c1ccco1 (centres undefined)	i	i	i	-12	-5.3*	i
Cc1ccc(C[n+]2cccc(-c3ccccc3)c2)c(C)c1	i	i	i	-13	-4.3*	i
CN1N=C2c3ccccc3CCC2C1c1ccc(C(F)(F)F)cc1 (centres undefined)	x	i	i	-4	0.37	i
CC1c2ccsc2CCN1S(=O)(=O)c1cccs1 (centres undefined)	i	i	i	-7	-6.2*	i
